ChEMBL document CHEMBL1255303, “In vitro and in vivo antifungal activities of T-2307, a novel arylamidine” (2008)
In brackets after ≈: the same amount, converted by molar mass. Starred links: 1 amine or outer side, 2 acyl side, 3 side chain; linkers in the order of their positions; H or OH if unused. Positions of bridges follow the written chain, without caps; N, C: chain ends. Non-standard residues stand in square brackets, D forms with d. Residues, ends and D or L forms follow the SMILES beside them. *: point of attachment. hTyr(3S-OH,4S-OH,3'-OSO3H) = N[C@H](C(=O)O)[C@H](O)[C@@H](O)c1ccc(O)c(OS(=O)(=O)O)c1; Orn(4R-OH,5R-OH) = O=C([C@H](C[C@@H](O)[C@@H](O)N[*:3])N[*:1])[*:2]; Pro(3S-OH,4S-Me) = C[C@H]1CN[C@H](C(=O)O)[C@H]1O; X1 = CCCCCOc1ccc(-c2cc(-c3ccc(C(=O)*)cc3)no2)cc1; Gln(3R-OH) = NC(=O)C[C@@H](O)[C@H](N)C(=O)O; Hyp = O=C(O)[C@@H]1C[C@@H](O)CN1

Key:
Type in all cases: functional
Cryptococcus neoformans [1] = assay: Antifungal activity against Cryptococcus neoformans TIMM 0354 after 72 hrs by broth microdilution method; details: TIMM 0354, 72 h
Method in brief: (§1)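 CLSI M27-A2 (yeasts) or M38-A (A. fumigatus) broth microdilution in RPMI 1640 buffered to pH 7.0 with 0.165 M MOPS. Final inocula were 0.65–2.5 × 10^3 CFU/ml for yeasts and 0.87–3.8 × 10^4 CFU/ml for filamentous fungi. Incubation was at 35°C for about 48 h (72 h for C. neoformans). MIC was the lowest concentration giving a prominent (~50%) turbidity drop versus growth control; amphotericin B required complete inhibition.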

Candida tropicalis = assay: Antifungal activity against Candida tropicalis IFO 1400 after 48 hrs by broth microdilution method; details: IFO 1400, 48 h
Method in brief: (§2)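 CLSI M27-A2 (yeasts) / M38-A (moulds) broth microdilution in RPMI 1640 buffered to pH 7.0 with 0.165 M MOPS. Malassezia furfur got the same medium supplemented with glucose, bile salts, glycerol, glycerol monostearate and Tween 20. Final inoculum 0.65 × 10^3–2.5 × 10^3 CFU/ml for yeasts and 0.87 × 10^4–3.8 × 10^4 CFU/ml for filamentous fungi. Incubation at 35°C except M. racemosus and F. solani, which were held at 30°C.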

Candida albicans [2] = assay: Antifungal activity against Candida albicans ATCC MYA-574 after 47 hrs by broth microdilution method; details: ATCC MYA-574, 47 h
Method in brief: (§3)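 Fluconazole-resistant or susceptible-dose-dependent C. albicans ATCC strains were tested by broth microdilution in RPMI 1640-MOPS. Inoculum was 1.1 × 10^3–1.5 × 10^3 CFU/ml, with incubation at 35°C for about 47 h. Yeast MIC was read as about 50% turbidity decrease relative to growth control, except amphotericin B, read at complete inhibition.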

Fusarium solani = assay: Antifungal activity against Fusarium solani IFO 31093 after 48 hrs by broth microdilution method; details: IFO 31093, 48 h; method in brief: as §2
Aspergillus fumigatus [3] = assay: Antifungal activity against Aspergillus fumigatus TIMM 0063 after 48 hrs by broth microdilution method; details: TIMM 0063, 48 h; method in brief: as §2
Malassezia furfur = assay: Antifungal activity against Malassezia furfur NBRC 0656 after 48 hrs by broth microdilution method; details: NBRC 0656, 48 h; method in brief: as §2
Mucor racemosus = assay: Antifungal activity against Mucor racemosus NBRC5403 after 24 hrs by broth microdilution method; details: NBRC5403, 24 h
Candida albicans [4] = assay: Antifungal activity against Candida albicans ATCC 24433 after 48 hrs by broth microdilution method; details: ATCC 24433, 48 h; method in brief: as §1
Candida parapsilosis [5] = assay: Antifungal activity against Candida parapsilosis clinical isolates after 48 hrs by broth microdilution method; details: Lodderomyces parapsilosis
Method in brief: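 Japanese hospital Candida isolates were tested by CLSI M27-A2 broth microdilution in RPMI 1640–MOPS, pH 7.0, with inocula of 0.57–2.5 × 10^3 CFU/ml at 35°C for about 48 h. Inocula came from 24-h potato dextrose agar cultures. MIC was the lowest concentration with about 50% turbidity reduction versus growth control (complete inhibition for amphotericin B). Range, MIC50 and MIC90 were reported.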

Nakaseomyces glabratus = assay: Antifungal activity against Candida glabrata clinical isolates after 48 hrs by broth microdilution method
Method in brief: (§4)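 Clinical isolates from Japanese hospitals or culture collections were tested by broth microdilution in RPMI 1640-MOPS. Inoculum was 0.57 × 10^3–2.5 × 10^3 CFU/ml for yeasts and 0.4 × 10^4–3.3 × 10^4 CFU/ml for filamentous fungi. Incubation was at 35°C for about 48 h, or 72 h where footnoted. Results were summarised as MIC range, MIC50 and MIC90.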

Candida albicans [6] = assay: Antifungal activity against Candida albicans ATCC 64124 after 47 hrs by broth microdilution method; details: ATCC 64124, 47 h
Method in brief: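 Fluconazole-resistant or susceptible-dose-dependent ATCC C. albicans strains were tested by CLSI M27-A2 broth microdilution in RPMI 1640–0.165 M MOPS, pH 7.0, with a final inoculum of 1.1–1.5 × 10^3 CFU/ml at 35°C for about 47 h. MIC was the lowest concentration with a prominent (~50%) turbidity decrease relative to growth control; amphotericin B was read at complete inhibition.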

Pichia kudriavzevii = assay: Antifungal activity against Candida krusei IFO 0584 after 48 hrs by broth microdilution method; details: IFO 0584, 48 h; method in brief: as §2
Trichosporon asahii = assay: Antifungal activity against Trichosporon asahii JCM 2466 after 48 hrs by broth microdilution method; details: JCM 2466, 48 h; method in brief: as §2
[7] = test system: Meyerozyma guilliermondii; assay: Antifungal activity against Candida guilliermondii IFO 10279 after 48 hrs by broth microdilution method; details: IFO 10279, 48 h; method in brief: as §2
Aspergillus flavus = assay: Antifungal activity against Aspergillus flavus NBRC 6343 after 48 hrs by broth microdilution method; details: NBRC 6343, 48 h; method in brief: as §2
Candida parapsilosis [8] = assay: Antifungal activity against Candida parapsilosis NBRC 10219 after 48 hrs by broth microdilution method; details: Lodderomyces parapsilosis, NBRC 10219, 48 h; method in brief: as §1
Aspergillus terreus = assay: Antifungal activity against Aspergillus terreus NBRC 33026 after 48 hrs by broth microdilution method; details: NBRC 33026, 48 h; method in brief: as §2
Cryptococcus neoformans [9] = assay: Antifungal activity against Cryptococcus neoformans ATCC 90112 after 72 hrs by broth microdilution method; details: ATCC 90112, 72 h; method in brief: as §1
Candida albicans [10] = assay: Antifungal activity against Candida albicans clinical isolates after 48 hrs by broth microdilution method; method in brief: as §4
Candida albicans [11] = assay: Antifungal activity against Candida albicans ATCC MYA-2732 after 47 hrs by broth microdilution method; details: ATCC MYA-2732, 47 h; method in brief: as §3
Aspergillus fumigatus [12] = assay: Antifungal activity against Aspergillus fumigatus IFM 46895 infected ICR mouse after 6 days; details: IFM 46895, 144 h
Method in brief: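 Male ICR mice, 4 weeks old and SPF, were made neutropenic with intraperitoneal cyclophosphamide. The schedule was 200 mg/kg on day −3 (day −4 for Cryptococcus) plus 100 mg/kg on day +1. Infection was by tail-vein injection of 0.2 ml suspension: C. albicans 3.0 × 10^4, C. neoformans 9.1 × 10^4, A. fumigatus conidia 8.4 × 10^4 CFU/mouse. Drugs were given subcutaneously once daily for 7 days from 2 h post-infection; controls received saline. Groups had 8–10 mice.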

Aspergillus fumigatus [13] = assay: Antifungal activity against Aspergillus fumigatus ATCC 16424 after 48 hrs by broth microdilution method; details: ATCC 16424, 48 h; method in brief: as §1

C[C@@H]1[C@H](O)[C@@H](C)/C=C/C=C/C=C/C=C/C=C/C=C/C=C/[C@H](O[C@@H]2O[C@H](C)[C@@H](O)[C@H](N)[C@@H]2O)C[C@@H]2O[C@](O)(C[C@@H](O)C[C@@H](O)[C@H](O)CC[C@@H](O)C[C@@H](O)CC(=O)O[C@H]1C)C[C@H](O)[C@H]2C(=O)O [AMPHOTERICIN B]
MFC (Cryptococcus neoformans [1]): 1 µg/mL (≈ 1.08 µM)
MIC (Cryptococcus neoformans [1]): 1 µg/mL (≈ 1.08 µM)
MFC (Candida tropicalis): 1 µg/mL (≈ 1.08 µM)
MIC (Candida tropicalis): 1 µg/mL (≈ 1.08 µM)
MIC (Candida albicans [2]): 1 µg/mL (≈ 1.08 µM)
MFC (Fusarium solani): 2 µg/mL (≈ 2.16 µM)
MIC (Fusarium solani): 2 µg/mL (≈ 2.16 µM)
MFC (Aspergillus fumigatus [3]): 2 µg/mL (≈ 2.16 µM)
MIC (Aspergillus fumigatus [3]): 2 µg/mL (≈ 2.16 µM)
MFC (Malassezia furfur): 64 µg/mL (≈ 69.3 µM)
MIC (Malassezia furfur): 0.5 µg/mL (≈ 0.541 µM)
MFC (Mucor racemosus): 2 µg/mL (≈ 2.16 µM)
MIC (Mucor racemosus): 1 µg/mL (≈ 1.08 µM)
MFC (Candida albicans [4]): 1 µg/mL (≈ 1.08 µM)
MIC (Candida albicans [4]): 1 µg/mL (≈ 1.08 µM)
MIC50 (Candida parapsilosis [5]): 2 µg/mL (≈ 2.16 µM)
MIC90 (Candida parapsilosis [5]): 2 µg/mL (≈ 2.16 µM)
MIC (Nakaseomyces glabratus): 1 µg/mL (≈ 1.08 µM)
MIC50 (Nakaseomyces glabratus): 1 µg/mL (≈ 1.08 µM)
MIC90 (Nakaseomyces glabratus): 2 µg/mL (≈ 2.16 µM)
MIC (Candida albicans [6]): 2 µg/mL (≈ 2.16 µM)
MFC (Pichia kudriavzevii): 2 µg/mL (≈ 2.16 µM)
MIC (Pichia kudriavzevii): 2 µg/mL (≈ 2.16 µM)
MFC (Trichosporon asahii): 4 µg/mL (≈ 4.33 µM)
MIC (Trichosporon asahii): 2 µg/mL (≈ 2.16 µM)
MFC [7]: 1 µg/mL (≈ 1.08 µM)
MIC [7]: 0.5 µg/mL (≈ 0.541 µM)
MFC (Aspergillus flavus): 2 µg/mL (≈ 2.16 µM)
MIC (Aspergillus flavus): 2 µg/mL (≈ 2.16 µM)
MFC (Candida parapsilosis [8]): 1 µg/mL (≈ 1.08 µM)
MIC (Candida parapsilosis [8]): 1 µg/mL (≈ 1.08 µM)
MFC (Aspergillus terreus): > 64 µg/mL
MIC (Aspergillus terreus): 2 µg/mL (≈ 2.16 µM)
MFC (Cryptococcus neoformans [9]): 1 µg/mL (≈ 1.08 µM)
MIC (Cryptococcus neoformans [9]): 1 µg/mL (≈ 1.08 µM)
MIC50 (Candida albicans [10]): 2 µg/mL (≈ 2.16 µM)
MIC90 (Candida albicans [10]): 2 µg/mL (≈ 2.16 µM)
MIC (Candida albicans [11]): 2 µg/mL (≈ 2.16 µM)
ED50 (Aspergillus fumigatus [12]): 0.289 mg/kg
MFC (Aspergillus fumigatus [13]): 2 µg/mL (≈ 2.16 µM)
MIC (Aspergillus fumigatus [13]): 1 µg/mL (≈ 1.08 µM)

CCCCCOc1ccc(-c2cc(-c3ccc(C(=O)N[C@H]4C[C@@H](O)[C@@H](O)NC(=O)[C@@H]5[C@@H](O)[C@@H](C)CN5C(=O)[C@H]([C@H](O)CC(N)=O)NC(=O)[C@H]([C@H](O)[C@@H](O)c5ccc(O)c(OS(=O)(=O)O)c5)NC(=O)[C@@H]5C[C@@H](O)CN5C(=O)[C@H]([C@@H](C)O)NC4=O)cc3)no2)cc1 [MICAFUNGIN] (X1-[Orn(4R-OH,5R-OH)]T[Hyp][hTyr(3S-OH,4S-OH,3'-OSO3H)][Gln(3R-OH)][Pro(3S-OH,4S-Me)]; lactam 1-C)
MFC (Cryptococcus neoformans [1]): > 64 µg/mL
MIC (Cryptococcus neoformans [1]): > 64 µg/mL
MFC (Candida tropicalis): > 64 µg/mL
MIC (Candida tropicalis): 0.0625 µg/mL (≈ 0.0492 µM)
MIC (Candida albicans [2]): 0.0625 µg/mL (≈ 0.0492 µM)
MFC (Fusarium solani): > 64 µg/mL
MIC (Fusarium solani): > 64 µg/mL
MFC (Aspergillus fumigatus [3]): > 64 µg/mL
MIC (Aspergillus fumigatus [3]): 0.0156 µg/mL (≈ 0.0123 µM)
MFC (Malassezia furfur): > 64 µg/mL
MIC (Malassezia furfur): > 64 µg/mL
MFC (Mucor racemosus): > 64 µg/mL
MIC (Mucor racemosus): 32 µg/mL (≈ 25.2 µM)
MFC (Candida albicans [4]): 0.25 µg/mL (≈ 0.197 µM)
MIC (Candida albicans [4]): 0.0313 µg/mL (≈ 0.0246 µM)
MIC50 (Candida parapsilosis [5]): 2 µg/mL (≈ 1.57 µM)
MIC90 (Candida parapsilosis [5]): 4 µg/mL (≈ 3.15 µM)
MIC50 (Nakaseomyces glabratus): 0.0625 µg/mL (≈ 0.0492 µM)
MIC90 (Nakaseomyces glabratus): 0.0625 µg/mL (≈ 0.0492 µM)
MIC (Candida albicans [6]): 0.0625 µg/mL (≈ 0.0492 µM)
MFC (Pichia kudriavzevii): 0.25 µg/mL (≈ 0.197 µM)
MIC (Pichia kudriavzevii): 0.125 µg/mL (≈ 0.0984 µM)
MFC (Trichosporon asahii): > 64 µg/mL
MIC (Trichosporon asahii): > 64 µg/mL
MFC [7]: 8 µg/mL (≈ 6.3 µM)
MIC [7]: 0.5 µg/mL (≈ 0.394 µM)
MFC (Aspergillus flavus): > 64 µg/mL
MIC (Aspergillus flavus): 0.0625 µg/mL (≈ 0.0492 µM)
MFC (Candida parapsilosis [8]): > 32 µg/mL
MIC (Candida parapsilosis [8]): 2 µg/mL (≈ 1.57 µM)
MFC (Aspergillus terreus): > 64 µg/mL
MIC (Aspergillus terreus): 0.0313 µg/mL (≈ 0.0246 µM)
MFC (Cryptococcus neoformans [9]): > 64 µg/mL
MIC (Cryptococcus neoformans [9]): > 64 µg/mL
MIC50 (Candida albicans [10]): 0.0625 µg/mL (≈ 0.0492 µM)
MIC90 (Candida albicans [10]): 0.125 µg/mL (≈ 0.0984 µM)
MIC (Candida albicans [11]): 0.125 µg/mL (≈ 0.0984 µM)
ED50 (Aspergillus fumigatus [12]): 0.699 mg/kg
MFC (Aspergillus fumigatus [13]): > 64 µg/mL
MIC (Aspergillus fumigatus [13]): 0.0313 µg/mL (≈ 0.0246 µM)
